Consider 16 compounds from ChEMBL document CHEMBL3588754, “Parallel Synthesis of Hexahydrodiimidazodiazepines Heterocyclic Peptidomimetics and Their in Vitro and in Vivo Activities at μ (MOR), δ (DOR), and κ (KOR) Opioid Receptors” (J Med Chem, 2015).

Assay [1] has as its target Delta-type opioid receptor (Rattus norvegicus, UniProt P33533). The experiment in a line: Displacement of [3H]DPDPE from delta opioid receptor in rat cortices by competition binding assay. Summed up: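 Rat cortex membranes were prepared in 50 mM Tris pH 7.4 with 10 mM MgCl2 and 200 μM PMSF. Assay used 2 nM [3H]DPDPE, incubated 2.5 h at 25 °C. Unlabeled DPDPE defined nonspecific binding. Filtration was through BSA-soaked GF/B filters, with scintillation counting. Ki is mean ± SD of two experiments, each in duplicate.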

A further assay deals with Mu-type opioid receptor (Rattus norvegicus, UniProt P33535). Briefly: Displacement of [3H]DAMGO from mu opioid receptor in rat cortices by competition binding assay. The method, boiled down: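 Rat cortex membranes were prepared in 50 mM Tris pH 7.4, preincubated at 37 °C for 30 min, and resuspended with 2 mg/mL bovine serum. Assay used 2 nM [3H]DAMGO. Binding was stopped by filtration through BSA-soaked GF/B filters, followed by scintillation counting. IC50 was converted to Ki. Values are mean ± SD of two experiments, each in duplicate.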

Assay [2] concerns the target Kappa-type opioid receptor (Cavia porcellus, UniProt P41144). The experiment in a line: Displacement of [3H]U69593 from kappa opioid receptor in guinea pig cortices and cerebella by competition binding assay. Summed up: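 Guinea pig cortex and cerebellum membranes were prepared in 50 mM Tris pH 7.4 with 10 mM MgCl2. Assay used 2 nM [3H]U69,593, incubated 2 h at 25 °C. Unlabeled U50,488 defined nonspecific binding. Filtration was through GF/B filters, with scintillation counting. Ki is mean ± SD of two experiments, each in duplicate.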

The target in assay [3] is Delta-type opioid receptor (Homo sapiens, UniProt P41143). The experiment in a line: Agonist activity at delta opioid receptor (unknown origin) expressed in CHO-K1 cells assessed as inhibition of forskolin-induced cAMP accumulation by FRET assay. In kind it is functional, cell-based. The method, boiled down: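 CHO cells stably expressing DOR, plated at 20 000 cells/well (figure legend: 100 000). Exposed to test agent with 4 μM forskolin (legend: 1 μM) in 1× PBS with 1 mM […] for 30 min at rt. HTRF cAMP read-out with europium cryptate and d2 in lysis buffer for 1 h. EC50 ± SEM from three experiments, two replicates each.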

For assay [4], the system named is Mus musculus. Briefly: Antinociceptive effect in icv dosed C57BL/6 mouse assessed as tail withdrawal latency measured up to 2 hrs by 55 degC Warm water tail withdrawal assay. In kind it is functional.
For assay [5], the species on record is Mus musculus. The experiment in a line: Ratio of ED50 for antinociceptive effect in C57BL/6 mouse by 55 degC Warm water tail withdrawal assay to ED50 for analgesic activity in C57BL/6 mouse by acetic acid writhing assay. In kind it is functional. Summed up: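 Index from ip ED50 values in adult male C57BL/6J mice given ip doses in 1:1:8 ethanol/Tween-80/saline (n = 8/dose). Tail-withdrawal: 55 °C water, read at 30 min, % antinociception against baseline with a 15 s cutoff. Writhing: 0.9% acetic acid ip 25 min post-dose, writhes counted over 15 min, compared with vehicle. ED50 from regression; ratio is tail-withdrawal/writhing.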

The test system of assay [6] is Mus musculus. Briefly: Antinociceptive effect in po dosed C57BL/6 mouse assessed as tail withdrawal latency measured up to 2 hrs by 55 degC Warm water tail withdrawal assay. In kind it is functional. The conditions noted are these: C57BL/6, Tail.
In assay [7] the test system is Mus musculus. The experiment in a line: Antinociceptive effect in ip dosed C57BL/6 mouse assessed as tail withdrawal latency measured up to 2 hrs by 55 degC Warm water tail withdrawal assay. In kind it is functional. The conditions noted are these: C57BL/6, Tail.

Where only a bound is given, the exact number is not on record here.

On to `Oc1ccc(C[C@H]2CN3C(=CC4=NC[C@H](Cc5ccc(O)cc5)N4C[C@@H]3Cc3ccccc3)N2)cc1`, for which the figures for the Ki (in assay [1]; on Mu-type opioid receptor; in assay [2]) were 69 nM, 605 nM and 2370 nM, respectively.
Take `CC(C)C[C@H]1CN2C(=CC3=NC[C@H](Cc4ccccc4)N3C[C@@H]2Cc2ccc(O)cc2)N1`: the Ki in assay [1] came out at 57 nM; on Mu-type opioid receptor, 1330 nM; in assay [2], 3440 nM. The EC50 in assay [3] turned out to be 6360 nM.
As for `CN1CC[C@]23c4c5ccc(O)c4O[C@H]2[C@@H](O)C=C[C@H]3[C@H]1C5` [MORPHINE], in the assay on Mus musculus [4], the Activity result was “Dose-dependent effect”. The “Ratio ED50” value in the assay listed under Mus musculus [5] is 2.23. For the same compound, the results for the median effective dose (ED50) in the assay with Mus musculus [6] and in the assay on Mus musculus [7] were 2.07 mg/kg and 3.91 mg/kg, respectively.
For `Oc1ccc(C[C@H]2CN3C(=CC4=NC[C@H](Cc5ccccc5)N4C[C@@H]3Cc3ccccc3)N2CCc2ccccc2)cc1`, the Ki in assay [1] was 1280 nM; at Mu-type opioid receptor, 3150 nM; in assay [2], greater than 10000 nM.
On to `Oc1ccc(C[C@H]2CN3C(=CC4=NC[C@H](Cc5ccccc5)N4C[C@@H]3Cc3ccccc3)N2)cc1`, for which the results for the Ki (in assay [1]; on Mu-type opioid receptor; in assay [2]) were 2090 nM, 566 nM and 8390 nM, respectively.
On to `CC(C)C[C@H]1CN2C(=CC3=NC[C@H](Cc4ccccc4)N3C[C@@H]2Cc2ccc(O)cc2)N1CCc1ccccc1`, for which the Ki was determined as 37 nM in assay [1], 949 nM on Mu-type opioid receptor and 642 nM in assay [2]. The EC50 in assay [3] stood at 1640 nM.
Turning to `CC(C)C[C@H]1CN2C(=CC3=NC[C@H](C(C)C)N3C[C@@H]2Cc2ccccc2)N1CCc1ccccc1`, the Ki is 1020 nM in assay [1], 2750 nM at Mu-type opioid receptor and 1400 nM in assay [2].
With `Oc1ccc(C[C@H]2CN3C(=CC4=NC[C@H](Cc5ccc(O)cc5)N4C[C@@H]3Cc3ccc(O)cc3)N2CCc2ccccc2)cc1`, the results for the Ki (in assay [1]; at Mu-type opioid receptor; in assay [2]) were 392 nM, 246 nM and 1550 nM, respectively.
For the compound `Oc1ccc(C[C@H]2CN3C(=CC4=NC[C@H](Cc5ccccc5)N4C[C@@H]3Cc3ccc(O)cc3)N2)cc1`, the results for the Ki (in assay [1]; on Mu-type opioid receptor; in assay [2]) were 338 nM, 1180 nM and 4140 nM, respectively.
Consider `CC(C)C[C@H]1CN2C(=CC3=NC[C@H](C(C)C)N3C[C@@H]2Cc2ccccc2)N1`, for which the Ki is no less than 10000 nM in assay [1], greater than 10000 nM on Mu-type opioid receptor and 1080 nM in assay [2].
The matching figures for `Oc1ccc(C[C@H]2CN3C(=CC4=NC[C@H](Cc5ccc(O)cc5)N4C[C@@H]3Cc3ccccc3)N2CCc2ccccc2)cc1`: 50 nM, 393 nM and 767 nM.
The matching figures for `Oc1ccc(C[C@H]2CN3C(=CC4=NC[C@H](Cc5ccccc5)N4C[C@@H]3Cc3ccc(O)cc3)N2CCc2ccccc2)cc1`: 188 nM, 878 nM and 1310 nM.
For the compound `CC(C)[C@H]1CN=C2C=C3N[C@@H](Cc4ccc(O)cc4)CN3[C@@H](Cc3ccccc3)CN21`, the Ki in assay [1] was no less than 10000 nM; on Mu-type opioid receptor, 5040 nM; in assay [2], 1950 nM.
Consider `CC(C)C[C@H]1CN2C(=CC3=NC[C@H](C(C)C)N3C[C@@H]2Cc2ccc(O)cc2)N1`, for which the Ki turned out to be 215 nM in assay [1], 1190 nM on Mu-type opioid receptor and 209 nM in assay [2].
Turning to `CC(C)[C@H]1CN=C2C=C3N(CCc4ccccc4)[C@@H](Cc4ccc(O)cc4)CN3[C@@H](Cc3ccccc3)CN21`, the Ki amounted to 1380 nM in assay [1], 1110 nM at Mu-type opioid receptor and 1900 nM in assay [2].
The matching figures for `Oc1ccc(C[C@H]2CN3C(=CC4=NC[C@H](Cc5ccc(O)cc5)N4C[C@@H]3Cc3ccc(O)cc3)N2)cc1`: 316 nM, 552 nM and 3760 nM.
